Measured values taken from ChEMBL document CHEMBL5380852, “N'-Phenylacetohydrazide Derivatives as Potent Ebola Virus Entry Inhibitors with an Improved Pharmacokinetic Profile” (J Med Chem, 2023).
The source made the active and inactive calls. No cut-off for these calls is given here.

Key:
[1] = Tmax in BALB/c mouse plasma at 50 mg/kg, po measured upto 24 hrs by LC-MS/MS method; format: ADME, organism-based; conditions: in vivo
In short: (§1)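 Male BALB/c mice aged 8–12 weeks (20–35 g) received one dose in a solution of 90% PBS pH 7.4, 5% solutol HS-15 and 5% NMP: 10 mg/kg i.p. or 50 mg/kg p.o. Three mice per time point, sampled up to 24 h. Plasma and brain were taken at each point and assayed by LC–MS/MS. Parameters came from noncompartmental analysis.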

[2] = Cmax in BALB/c mouse brain at 10 mg/kg, ip measured upto 24 hrs by LC-MS/MS method; format: ADME, organism-based; design: time < 24 hrs, dose 10 mg/kg, route ip; conditions: in vivo; in short: as §1
[3] = Tmax in BALB/c mouse plasma at 10 mg/kg, ip measured upto 24 hrs by LC-MS/MS method; format: ADME, organism-based; conditions: in vivo; in short: as §1
[4] = Tmax in BALB/c mouse brain at 50 mg/kg, po measured upto 24 hrs by LC-MS/MS method; format: ADME, organism-based; conditions: in vivo; in short: as §1
[5] = AUClast in BALB/c mouse brain at 10 mg/kg, ip measured upto 24 hrs by LC-MS/MS method; format: ADME, organism-based; design: time < 24 hrs, dose 10 mg/kg, route ip; conditions: in vivo; in short: as §1
[6] = Tmax in BALB/c mouse brain at 10 mg/kg, ip measured upto 24 hrs by LC-MS/MS method; format: ADME, organism-based; conditions: in vivo; in short: as §1
[7] = Selectivity index, ratio of CC50 for african green monkey Vero E6 cells to EC50 for wild type Zaire EBOV mayinga; format: cell-based, Vero C1008; conditions: read-out: Ratio CC50/EC50
[8] = Selectivity index, ratio of CC50 for human HeLa cells to EC50 for pseudotyped Ebola virus infected in HeLa cells; format: toxicity, cell-based; conditions: read-out: Ratio CC50/EC50
[9] = AUClast in BALB/c mouse plasma at 10 mg/kg, ip measured upto 24 hrs by LC-MS/MS method; format: ADME, organism-based; design: dose 10 mg/kg, time < 24 hrs, route ip; conditions: in vivo; in short: as §1
[10] = Cmax in BALB/c mouse plasma at 10 mg/kg, ip measured upto 24 hrs by LC-MS/MS method; format: ADME, organism-based; design: dose 10 mg/kg, time < 24 hrs, route ip; conditions: in vivo; in short: as §1
[11] = Inhibition of EBOV-GP to human C-terminal Flag tagged NPC1 protein protein interaction at 50 uM by ELISA
In short: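 GP particles were cleaved with thermolysin (250 μg/mL, 1 h, 37 °C; stopped with 1 mM phosphoramidon) and captured on plates by anti-GP mAb KZ52. Purified Flag-tagged human NPC1 domain C (10 μg/mL), expressed in HEK293T, was added with or without compound at 50 μM. Bound protein was detected with anti-Flag-HRP and TMB at 450 nm, n = 3.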

[12] = AUClast in BALB/c mouse plasma at 50 mg/kg, po measured upto 24 hrs by LC-MS/MS method; format: ADME, organism-based; design: time < 24 hrs, dose 50 mg/kg, route po; conditions: in vivo; in short: as §1
[13] = Cmax in BALB/c mouse brain at 50 mg/kg, po measured upto 24 hrs by LC-MS/MS method; format: ADME, organism-based; design: time < 24 hrs, dose 50 mg/kg, route po; conditions: in vivo; in short: as §1
[14] = Cmax in BALB/c mouse plasma at 50 mg/kg, po measured upto 24 hrs by LC-MS/MS method; format: ADME, organism-based; design: dose 50 mg/kg, time < 24 hrs, route po; conditions: in vivo; in short: as §1
[15] = AUClast in BALB/c mouse brain at 50 mg/kg, po measured upto 24 hrs by LC-MS/MS method; format: ADME, organism-based; design: dose 50 mg/kg, time < 24 hrs, route po; conditions: in vivo; in short: as §1
[16] = Cytotoxicity against human HeLa cells assessed as reduction in cell viability incubated for 24 hrs by MTS assay; format: toxicity, cell-based
In short: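 HeLa cells (2×10^4/well) were grown in DMEM with 10% FBS and exposed to compound at 0–200 μM for 24 h. Viability was read by MTS reduction at 490 nm, as a percentage of untreated cells, and CC50 was derived.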

Ebolavirus = test: Antiviral activity against pseudotyped Ebola virus infected in HeLa cells preincubated for 1 hr followed by viral infection and measured after 48 hrs by steady-glo luciferase assay; format: functional, organism-based; conditions: Orthoebolavirus
In short: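 HeLa cells (2×10^4/well; DMEM, 10% FBS, 1% L-glutamine, 37 °C, 5% CO2) were pretreated with compound for 1 h at 37 °C, then given 5000 TCID50 of HIV-luciferase lentivirus pseudotyped with EBOV-GP. After 48 h, cells were washed, lysed and luciferase read. Primary screen was at 10 μM final. […] EC50 is the mean of three independent experiments, from normalized dose–response fits with 95% CI.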

Structure (SMILES) | Tmax [1] | Cmax [2] | Tmax [3] | Tmax [4] | AUClast [5] | Tmax [6] | selectivity ratio [7] | selectivity ratio [8] | AUClast [9] | Cmax [10] | inhibition [11] | AUClast [12] | Cmax [13] | Cmax [14] | AUClast [15] | CC50 at 24 h [16] | EC50 (Ebolavirus)
O=C(CCNCCC1CCN(Cc2ccccc2)CC1)NN(c1ccccc1)c1ccccc1 | 0.25 h | 51.03 ng/mL | 4.8 min | 4 h | 1142.02 ng·h/mL | 8 h | 31.5 | 115 | 559.47 ng·h/mL | 283.42 ng/mL | – | – | – | – | – | – | –
O=C(CCNCCN1CCN(Cc2ccccc2)CC1)NN(c1ccccc1)c1ccccc1 | 0.25 h | – | 4.8 min | 24 h | 3886.74 ng·h/mL | 8 h | 13.1 | 274 | 83.83 ng·h/mL | – | Active | 152.76 ng·h/mL | 341.33 ng/mL | 93.62 ng/mL | 7109.56 ng·h/mL | – | –
CN(C)CCOc1ccc(/C(=C(/CCCl)c2ccccc2)c2ccccc2)cc1 [TOREMIFENE] | – | – | – | – | – | – | – | – | – | – | – | – | – | – | – | > 100000 nM | 70 nM
